Measured values taken from ChEMBL document CHEMBL5058577, “EUbOPEN Chemogenomics Library 2 (Multiplex)” (2022).

Test system: HEK-293T
Experiment: Multiplex assay against HEK293T
Type: toxicity, cell-based
Settings: human
Procedure, shortened: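 Values for tubulin, mitochondrial-mass and membrane-permeability phenotypes are per cents of cells with healthy nuclei. These cells were identified by CellPathfinder machine-learning gating of live cells that had been stained at seeding with Hoechst33342, BioTracker Green Microtubule Cytoskeleton Dye, MitoTracker Red and Annexin V Alexa Fluor 680 and imaged on a CQ1 microscope at 37°C and 5% CO2 after compound addition. The gating first set Hoechst high-intensity objects apart from normal cells, then split normal cells into healthy, pyknosed or fragmented nuclei, and pyknosed cells into mitotic or apoptotic.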

[1] = 12 h, 1 µM, compound concentration 1 uM, replicate 1
[2] = 12 h, 1 µM, compound concentration 1 uM, replicate 2
[3] = 12 h, 10 µM, compound concentration 10 uM, replicate 1
[4] = 12 h, 10 µM, compound concentration 10 uM, replicate 2
[5] = 24 h, 1 µM, compound concentration 1 uM, replicate 1
[6] = 24 h, 1 µM, compound concentration 1 uM, replicate 2
[7] = 24 h, 10 µM, compound concentration 10 uM, replicate 1
[8] = 24 h, 10 µM, compound concentration 10 uM, replicate 2
[9] = 48 h, 1 µM, compound concentration 1 uM, replicate 1
[10] = 48 h, 1 µM, compound concentration 1 uM, replicate 2
[11] = 48 h, 10 µM, compound concentration 10 uM, replicate 1
[12] = 48 h, 10 µM, compound concentration 10 uM, replicate 2

## CCc1cc2cc(NS(=O)(=O)c3ccc(C#N)cc3)ccc2n(CC)c1=O
[1]
  Population Apoptotic (%): 43%
  Population Fragmented Nuclei (%): 8%
  Population Healthy Nuclei (%): 78%
  Population Hoechst High Intensity Objects (%): 9%
  Population Membrane Permeable-Phenotype (%): 0%
  Population Mitochondria Different-Phenotype (%): 37%
  Population Mitotic Cells (%): 56%
  Population Normal (%): 90%
  Population Pyknosed Nuclei (%): 12%
  Population Tubulin-Different-Phenotype (%): 28%
  Total Cell Count: 411
[2]
  Population Apoptotic (%): 40%
  Population Fragmented Nuclei (%): 7%
  Population Hoechst High Intensity Objects (%): 7%
  Population Mitochondria Different-Phenotype (%): 64%
  Population Mitotic Cells (%): 59%
  Population Normal (%): 92%
  Population Pyknosed Nuclei (%): 14%
  Population Tubulin-Different-Phenotype (%): 29%
  Total Cell Count: 338
[3]
  Population Apoptotic (%): 38%
  Population Fragmented Nuclei (%): 7%
  Population Healthy Nuclei (%): 80%
  Population Hoechst High Intensity Objects (%): 7%
  Population Membrane Permeable-Phenotype (%): 0%
  Population Mitochondria Different-Phenotype (%): 47%
  Population Mitotic Cells (%): 61%
  Population Normal (%): 92%
  Population Pyknosed Nuclei (%): 12%
  Population Tubulin-Different-Phenotype (%): 48%
  Total Cell Count: 404
[4]
  Population Apoptotic (%): 65%
  Population Fragmented Nuclei (%): 6%
  Population Healthy Nuclei (%): 69%
  Population Hoechst High Intensity Objects (%): 16%
  Population Mitochondria Different-Phenotype (%): 71%
  Population Mitotic Cells (%): 34%
  Population Normal (%): 83%
  Population Pyknosed Nuclei (%): 23%
  Population Tubulin-Different-Phenotype (%): 41%
  Total Cell Count: 291
[5]
  Population Apoptotic (%): 29%
  Population Fragmented Nuclei (%): 8%
  Population Healthy Nuclei (%): 80%
  Population Hoechst High Intensity Objects (%): 5%
  Population Membrane Permeable-Phenotype (%): 1%
  Population Mitochondria Different-Phenotype (%): 19%
  Population Mitotic Cells (%): 70%
  Population Normal (%): 94%
  Population Pyknosed Nuclei (%): 11%
  Population Tubulin-Different-Phenotype (%): 18%
  Total Cell Count: 510
[6]
  Population Apoptotic (%): 43%
  Population Fragmented Nuclei (%): 7%
  Population Healthy Nuclei (%): 84%
  Population Membrane Permeable-Phenotype (%): 0%
  Population Mitochondria Different-Phenotype (%): 44%
  Population Mitotic Cells (%): 56%
  Population Pyknosed Nuclei (%): 7%
  Population Tubulin-Different-Phenotype (%): 22%
  Total Cell Count: 403
[7]
  Population Apoptotic (%): 33%
  Population Fragmented Nuclei (%): 9%
  Population Healthy Nuclei (%): 80%
  Population Hoechst High Intensity Objects (%): 6%
  Population Membrane Permeable-Phenotype (%): 0%
  Population Mitochondria Different-Phenotype (%): 36%
  Population Mitotic Cells (%): 66%
  Population Normal (%): 93%
  Population Pyknosed Nuclei (%): 10%
  Population Tubulin-Different-Phenotype (%): 32%
  Total Cell Count: 478
[8]
  Population Apoptotic (%): 63%
  Population Fragmented Nuclei (%): 10%
  Population Healthy Nuclei (%): 73%
  Population Hoechst High Intensity Objects (%): 17%
  Population Membrane Permeable-Phenotype (%): 1%
  Population Mitochondria Different-Phenotype (%): 58%
  Population Mitotic Cells (%): 36%
  Population Normal (%): 82%
  Population Pyknosed Nuclei (%): 16%
  Population Tubulin-Different-Phenotype (%): 29%
  Total Cell Count: 332
[9]
  Population Apoptotic (%): 30%
  Population Fragmented Nuclei (%): 11%
  Population Healthy Nuclei (%): 81%
  Population Hoechst High Intensity Objects (%): 2%
  Population Membrane Permeable-Phenotype (%): 1%
  Population Mitochondria Different-Phenotype (%): 11%
  Population Mitotic Cells (%): 69%
  Population Normal (%): 97%
  Population Pyknosed Nuclei (%): 6%
  Population Tubulin-Different-Phenotype (%): 13%
  Total Cell Count: 878
[10]
  Population Apoptotic (%): 38%
  Population Fragmented Nuclei (%): 14%
  Population Healthy Nuclei (%): 79%
  Population Hoechst High Intensity Objects (%): 4%
  Population Mitochondria Different-Phenotype (%): 23%
  Population Mitotic Cells (%): 61%
  Population Normal (%): 95%
  Population Pyknosed Nuclei (%): 5%
  Population Tubulin-Different-Phenotype (%): 12%
  Total Cell Count: 608
[11]
  Population Apoptotic (%): 26%
  Population Fragmented Nuclei (%): 14%
  Population Healthy Nuclei (%): 78%
  Population Hoechst High Intensity Objects (%): 4%
  Population Membrane Permeable-Phenotype (%): 1%
  Population Mitochondria Different-Phenotype (%): 23%
  Population Mitotic Cells (%): 73%
  Population Normal (%): 95%
  Population Pyknosed Nuclei (%): 6%
  Population Tubulin-Different-Phenotype (%): 20%
  Total Cell Count: 734
[12]
  Population Apoptotic (%): 47%
  Population Fragmented Nuclei (%): 16%
  Population Healthy Nuclei (%): 73%
  Population Hoechst High Intensity Objects (%): 10%
  Population Mitochondria Different-Phenotype (%): 40%
  Population Mitotic Cells (%): 52%
  Population Normal (%): 89%
  Population Pyknosed Nuclei (%): 9%
  Population Tubulin-Different-Phenotype (%): 23%
  Total Cell Count: 383
